Data published in ChEMBL document CHEMBL1152423, “Development of N-[11C]methylamino 4-hydroxy-2(1H)-quinolone derivatives as PET radioligands for the glycine-binding site of NMDA receptors” (Bioorg Med Chem, 2009).
One block for each molecule: values may come before it. Activity calls are given as the source filed them. No cut-off for these calls is given here.

How the values were obtained:
[1] = biological target: Glutamate NMDA receptor; assay: Displacement of [3H]MDL-105519 from glycine binding site of NMDA receptor in rat cortical membrane by liquid scintillation counting; assay type: cell membranes
Outline: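 Washed rat cortical membranes in 50 mM Tris–HCl (pH 8.0) were incubated 45 min at 4 °C with [3H]MDL-105,519 (2 nM) plus buffer or displacer. Nonspecific binding was defined with excess unlabeled glycine. Samples were filtered on GF/B, washed three times with ice-cold buffer, and counted by liquid scintillation. Ki came from three determinations, each in triplicate.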

[2] = n-Octanol-sodium phosphate buffer partition coefficient, log D at pH 7.4 after 15 mins by shake-flask method; assay type: physicochemical
Outline: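 Compound (1–2 mg) was shaken 15 min at ambient temperature in n-octanol and 10 mM phosphate buffer (pH 7.4). The mixture was centrifuged at 2500 rpm for 5 min, and both layers were analysed by HPLC (n=3).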

[3] = biological target: T1, Glutamate NMDA receptor (Rattus norvegicus) (UniProt P35439+Q00959+Q00960+Q00961+Q62645+Q8VHN2+Q9R1M7); assay: Binding affinity to glycine binding site of NMDA receptor in hippocampus of rat brain by autoradiography; assay type: tissue-based; conditions: tested as the 11C-labelled form
Outline: (§1)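 Rat brain sagittal sections were preincubated 30 min at 25 °C in 50 mM Tris–HCl (pH 7.4), then incubated 30 min at 25 °C with the [11C]radioligand (1.59–2.13 nM). Sections were rinsed twice for 3 min in cold buffer, dipped in cold water, dried, and exposed to imaging plates for 60 min. Nonspecific binding was taken with the corresponding unlabeled ligand; specific binding is given per region.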

[4] = biological target: T1, Glutamate NMDA receptor (Rattus norvegicus); assay: Binding affinity to glycine binding site of NMDA receptor in cerebral cortex of rat brain by autoradiography; assay type: tissue-based; conditions: tested as the 11C-labelled form; outline: as §1
[5] = biological target: T1, Glutamate NMDA receptor (Rattus norvegicus); assay: Binding affinity to glycine binding site of NMDA receptor in thalamus of rat brain by autoradiography; assay type: tissue-based; conditions: tested as the 11C-labelled form; outline: as §1
[6] = biological target: T1, Glutamate NMDA receptor (Rattus norvegicus); assay: Binding affinity to glycine binding site of NMDA receptor in striatum of rat brain by autoradiography; assay type: tissue-based; conditions: tested as the 11C-labelled form; outline: as §1
[7] = biological target: T1, Glutamate NMDA receptor (Rattus norvegicus); assay: Binding affinity to glycine binding site of NMDA receptor in cerebellum of rat brain by autoradiography; assay type: tissue-based; conditions: tested as the 11C-labelled form; outline: as §1
[8] = biological target: T1, Glutamate NMDA receptor (Rattus norvegicus); assay: Binding affinity to glycine binding site of NMDA receptor in hippocampus of rat brain by autoradiography in presence of glycine; assay type: tissue-based; conditions: tested as the 11C-labelled form
Outline: (§2)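 Hippocampal binding on rat brain slices: 30 min at 25 °C in 50 mM Tris–HCl (pH 7.4) with [11C]radioligand (1.59–2.13 nM), with or without a glycine-site drug (agonists at 1 mM). Slices were rinsed, dried and exposed to imaging plates for 60 min. PSL with drug was divided by PSL without drug to give % total binding, averaged over at least triplicate sections from three animals.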

[9] = biological target: T1, Glutamate NMDA receptor (Rattus norvegicus); assay: Binding affinity to glycine binding site of NMDA receptor in hippocampus of rat brain by autoradiography in presence of glycine-site agonist D-serine; assay type: tissue-based; conditions: tested as the 11C-labelled form; outline: as §2
[10] = biological target: T1, Glutamate NMDA receptor (Rattus norvegicus); assay: Binding affinity to glycine binding site of NMDA receptor in hippocampus of rat brain by autoradiography in presence of glycine-site antagonist L-703717; assay type: tissue-based; conditions: tested as the 11C-labelled form; outline: as §2
[11] = biological target: T1, Glutamate NMDA receptor (Rattus norvegicus); assay: Binding affinity to glycine binding site of NMDA receptor in hippocampus of rat brain by autoradiography in presence of glycine-site antagonist methoxy-MDL-104653; assay type: tissue-based; conditions: tested as the 11C-labelled form; outline: as §2
[12] = biological target: T1, Glutamate NMDA receptor (Rattus norvegicus); assay: Binding affinity to glycine binding site of NMDA receptor in hippocampus of rat brain by autoradiography in presence of glycine-site antagonist MDL-105519; assay type: tissue-based; conditions: tested as the 11C-labelled form; outline: as §2
[13] = tested on: Blood; assay: Biodistribution in ddY mouse blood assessed per gram of tissue at 7.4 MBq, iv after 1 min by gamma counting; assay type: ADME, organism-based; conditions: in vivo
Outline: (§3)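 ddY mice (35–45 g) received about 7.4 MBq of [11C]radioligand in 0.2 ml into the tail vein and were decapitated at 1 or 30 min. Blood, cerebrum and cerebellum were gamma-counted with decay correction and expressed as % injected dose/g; tissue/blood ratios were derived. n=3 or 5.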

[14] = Biodistribution in ddY mouse cerebrum assessed per gram of tissue at 7.4 MBq, iv after 1 min by gamma counting; assay type: ADME, organism-based; conditions: in vivo; outline: as §3
[15] = tested on: Cerebellum; assay: Biodistribution in ddY mouse cerebellum assessed per gram of tissue at 7.4 MBq, iv after 1 min by gamma counting; assay type: ADME, organism-based; conditions: in vivo; outline: as §3
[16] = tested on: Blood; assay: Biodistribution in ddY mouse blood assessed per gram of tissue at 7.4 MBq, iv after 30 mins by gamma counting; assay type: ADME, organism-based; conditions: in vivo, 0.5 h; outline: as §3
[17] = Biodistribution in ddY mouse cerebrum assessed per gram of tissue at 7.4 MBq, iv after 30 mins by gamma counting; assay type: ADME, organism-based; conditions: in vivo, 0.5 h; outline: as §3
[18] = tested on: Cerebellum; assay: Biodistribution in ddY mouse cerebellum assessed per gram of tissue at 7.4 MBq, iv after 30 mins by gamma counting; assay type: ADME, organism-based; conditions: in vivo, 0.5 h; outline: as §3
[19] = Ratio of drug level in cerebrum to blood of ddY mouse at 7.4 MBq, iv after 1 min; assay type: ADME, organism-based; outline: as §3
[20] = Ratio of drug level in cerebellum to blood of ddY mouse at 7.4 MBq, iv after 1 min; assay type: ADME, organism-based; outline: as §3
[21] = Ratio of drug level in cerebrum to blood of ddY mouse at 7.4 MBq, iv after 30 mins; assay type: ADME, organism-based; outline: as §3
[22] = Ratio of drug level in cerebellum to blood of ddY mouse at 7.4 MBq, iv after 30 mins; assay type: ADME, organism-based; outline: as §3
[23] = Metabolic stability in ddY mouse brain at 7.4 MBq, iv after 30 mins by radio-TLC analysis; assay type: ADME, organism-based; conditions: 40 MBq, in the assay text read “40 MBq” for “7.4 MBq”, read-out: Activity
Outline: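 Mice received [11C]radioligand (40 MBq) iv and were killed at 30 min. Whole brain was homogenized in ice-cold MeOH and centrifuged at 10,000 rpm for 1 min at 4 °C. Extracts were analysed by radio-TLC using CHCl3/CH3CN 3:1, CHCl3/MeOH 9:1, or CH3CN as mobile phase; intact parent fraction was recorded.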

[24] = Metabolic stability in ddY mouse blood at 7.4 MBq, iv after 30 mins by radio-TLC analysis; assay type: ADME, organism-based; conditions: 40 MBq, in the assay text read “40 MBq” for “7.4 MBq”, read-out: Activity
[25] = tested on: Blood; assay: Biodistribution in ddY mouse blood assessed per gram of tissue at 40 MBq, iv after 30 mins by gamma counting in presence of 5-ethyl-7-chloro-4-hydroxy-3-(3-[11C]methylaminophenyl)-2(1H)-quinolone; assay type: ADME, organism-based; conditions: in vivo, 0.5 h
Outline: (§4)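 Blocking study: [11C]radioligand was mixed with unlabeled ligand (2 mg/kg) and injected iv into ddY mice. Animals were killed at 30 min; blood, cerebrum and cerebellum were gamma-counted and expressed as % dose/g and tissue/blood ratios. Comparison with controls used the Mann–Whitney U-test.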

[26] = Biodistribution in ddY mouse cerebrum assessed per gram of tissue at 40 MBq, iv after 30 mins by gamma counting in presence of 5-ethyl-7-chloro-4-hydroxy-3-(3-[11C]methylaminophenyl)-2(1H)-quinolone; assay type: ADME, organism-based; conditions: in vivo, 0.5 h, in the assay text read “7.4 MBq” for “40 MBq”; outline: as §4
[27] = tested on: Cerebellum; assay: Biodistribution in ddY mouse cerebellum assessed per gram of tissue at 40 MBq, iv after 30 mins by gamma counting in presence of 5-ethyl-7-chloro-4-hydroxy-3-(3-[11C]methylaminophenyl)-2(1H)-quinolone; assay type: ADME, organism-based; conditions: in vivo, 0.5 h, in the assay text read “7.4 MBq” for “40 MBq”; outline: as §4
[28] = Ratio of drug level in cerebrum to blood of ddY mouse at 40 MBq, iv after 30 mins in presence of 5-ethyl-7-chloro-4-hydroxy-3-(3-[11C]methylaminophenyl)-2(1H)-quinolone; assay type: ADME, organism-based; conditions: in vivo, 0.5 h, in the assay text read “7.4 MBq” for “40 MBq”; outline: as §4
[29] = Ratio of drug level in cerebellum to blood of ddY mouse at 40 MBq, iv after 30 mins in presence of 5-ethyl-7-chloro-4-hydroxy-3-(3-[11C]methylaminophenyl)-2(1H)-quinolone; assay type: ADME, organism-based; conditions: in vivo, 0.5 h, in the assay text read “7.4 MBq” for “40 MBq”; outline: as §4
[30] = Plasma protein binding in rat at 0.67 to 0.89 […] after 30 mins by ultrafiltration; assay type: ADME, cell-free; conditions: read-out: PPB (converted)
Outline: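 Rat serum was diluted 10-fold in 66 mM phosphate buffer (pH 7.4) containing [11C]radioligand (0.67–0.89 MBq) and incubated 30 min at 30 °C. It was then ultrafiltered by centrifugation at 2000 rpm for 15 min. Radioactivity in whole plasma and in filtrate was counted to give % bound (mean, n=3).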

[31] = tested on: Blood; assay: Biodistribution in mouse blood assessed per gram of tissue at 7.4 MBq, iv after 1 min by gamma counting; assay type: ADME, organism-based; conditions: in vivo
[32] = Biodistribution in mouse cerebrum assessed per gram of tissue at 7.4 MBq, iv after 1 min by gamma counting; assay type: ADME, organism-based; conditions: in vivo
[33] = tested on: Cerebellum; assay: Biodistribution in mouse cerebellum assessed per gram of tissue at 7.4 MBq, iv after 1 min by gamma counting; assay type: ADME, organism-based; conditions: in vivo
[34] = Ratio of drug level in cerebrum to blood of mouse at 7.4 MBq, iv after 1 min; assay type: ADME, organism-based
Outline: (§5)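 ddY mice (35–45 g) received ca. 7.4 MBq ¹¹C-labelled ligand (0.2 ml) by tail-vein injection and were decapitated at 1 min. Cerebrum and cerebellum were dissected, and radioactivity was gamma-counted with decay correction and expressed as % injected dose per gram tissue. The value is the tissue-to-blood ratio of % dose/g.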

[35] = Ratio of drug level in cerebellum to blood of mouse at 7.4 MBq, iv after 1 min; assay type: ADME, organism-based; outline: as §5
[36] = biological target: Glutamate NMDA receptor; assay: Binding affinity to glycine binding site of NMDA receptor in rat brain; assay type: tissue-based

Ki [1]: 11.7 nM
logD at 0.25 h [2]: 3
Activity [3]: 70%
Activity [4]: Active
Activity [5]: Active
Activity [6]: Active
Activity [7]: 30%
Activity [8]: 46%
Activity [9]: 46%
Activity [10]: 58%
Activity [11]: 58%
Activity [12]: 58%
SMILES: CNc1ccc(Cc2cccc(-c3c(O)c4ccc(Cl)cc4[nH]c3=O)c2)cc1

Drug uptake [13]: 20.91 %ID
Drug uptake [14]: 0.47 %ID
Drug uptake [15]: 0.87 %ID
Drug uptake [16]: 9.08 %ID/g
Drug uptake [17]: 0.38 %ID/g
Drug uptake [18]: 0.53 %ID/g
Kp at 1 min [19]: 0.022
Kp at 1 min [20]: 0.042
Kp at 0.5 h [21]: 0.042
Kp at 0.5 h [22]: 0.058
remaining at 0.5 h [23]: 70%
remaining at 0.5 h [24]: 93%
Drug uptake [25]: 7.77 %ID
Drug uptake [26]: 0.34 %ID
Drug uptake [27]: 0.34 %ID
Ratio [28]: 0.044
Ratio [29]: 0.044
fraction unbound at 0.5 h [30]: 0.29
SMILES: CCc1cc(Cl)cc2[nH]c(=O)c(-c3cccc(N[11CH3])c3)c(O)c12

Drug uptake [16]: 3.46 %ID/g
Drug uptake [17]: 0.2 %ID/g
Drug uptake [18]: 0.24 %ID/g
Kp at 0.5 h [21]: 0.051
Kp at 0.5 h [22]: 0.068
Drug uptake [31]: 8.37 %ID
Drug uptake [32]: 0.32 %ID
Drug uptake [33]: 0.36 %ID
Kp at 1 min [34]: 0.038
Kp at 1 min [35]: 0.043
SMILES: [11CH3]Oc1ccc(Cc2cccc(-c3c(O)c4ccc(Cl)cc4[nH]c3=O)c2)cc1

Drug uptake [13]: 29.16 %ID
Drug uptake [14]: 0.5 %ID
Drug uptake [15]: 0.72 %ID
Drug uptake [16]: 10.66 %ID/g
Drug uptake [17]: 0.32 %ID/g
Drug uptake [18]: 0.44 %ID/g
Kp at 1 min [19]: 0.018
Kp at 1 min [20]: 0.026
Kp at 0.5 h [21]: 0.03
Kp at 0.5 h [22]: 0.042
SMILES: CCc1cc(Cl)cc2[nH]c(=O)c(-c3cccc(O[11CH3])c3)c(O)c12

Ki [1]: 22.2 nM
SMILES: CN(C)c1ccc(Cc2cccc(-c3c(O)c4ccc(Cl)cc4[nH]c3=O)c2)cc1

Ki [1]: 34.3 nM
SMILES: CCc1cc(Cl)cc2[nH]c(=O)c(-c3cccc(N(C)C)c3)c(O)c12

Ki [1]: 566 nM
SMILES: COc1cccc(-c2c(O)c3c(N(C)C)cc(Cl)cc3[nH]c2=O)c1

Ki [36]: 167 nM
SMILES: COc1cccc(-c2c(O)nc3cc(Cl)ccc3c2O)c1
